Laboratory results: ChEMBL document CHEMBL1221202, “Small-molecule pheromones that control dauer development in Caenorhabditis elegans” (Nat Chem Biol, 2007)
Active and inactive are the calls of the source. The calls are words filed in the database; no cut-off is given here.

Assays:
[1] = tested on: Caenorhabditis elegans; test: Induction of dauer formation in Caenorhabditis elegans Bristol osm-9(ky10) mutant at 20 degC; assay type: functional, organism-based
Summary of the method: (§1)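 Dauer formation assay: eggs were laid on agar plates containing a range of ascaroside concentrations plus a small amount of food, and percent dauer formation was scored. Stock worms were maintained at 20–23 °C on NG plates made with Noble agar and seeded with E. coli OP50.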

[2] = tested on: Caenorhabditis elegans; test: Induction of dauer formation in Caenorhabditis elegans Bristol tax-4(p678) mutant at 20 degC; assay type: functional, organism-based; summary of the method: as §1
[3] = tested on: Caenorhabditis elegans; test: Induction of dauer formation in wild type Caenorhabditis elegans Bristol […] at 20 degC; assay type: functional, organism-based
Summary of the method: (§2)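 Wild-type N2 eggs were laid on plates containing a range of ascaroside concentrations plus a little food, then held at 20 °C or 25 °C, and percent dauer formation was scored. Each value is the mean of three experiments. EC50 was taken as half-maximal activity from a sigmoidal fit with the lower limit fixed at 0 and the upper limit left free.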

[4] = tested on: Caenorhabditis elegans; test: Induction of dauer formation in Caenorhabditis elegans Bristol egl-4(ks61) mutant at 20 degC; assay type: functional, organism-based; summary of the method: as §1
[5] = tested on: Caenorhabditis elegans; test: Induction of dauer formation in wild type Caenorhabditis elegans Bristol […] at 25 degC; assay type: functional, organism-based; summary of the method: as §2
[6] = tested on: Caenorhabditis elegans; test: Induction of dauer formation in Caenorhabditis elegans Bristol ocr-2(ak47) mutant at 20 degC; assay type: functional, organism-based; summary of the method: as §1
[7] = tested on: Caenorhabditis elegans; test: Induction of dauer formation in Caenorhabditis elegans Bristol tax-2(p691) mutant at 20 degC; assay type: functional, organism-based; summary of the method: as §1
[8] = tested on: Caenorhabditis elegans; test: Induction of dauer formation in Caenorhabditis elegans Bristol daf-7(1372) mutant at 20 degC; assay type: functional, organism-based; summary of the method: as §1
[9] = tested on: Caenorhabditis elegans; test: Induction of dauer formation in wild type Caenorhabditis elegans Bristol N2 at 73 uM

EC50 [3] [nM] | EC50 [5] [nM] | Structure (SMILES) | Activity [1] | Activity [2] | Activity [4] | Activity [6] | Activity [7] | Activity [8] | Activity [9]
88000 | 18000 | C[C@H](CCCCC(=O)O)O[C@@H]1O[C@@H](C)[C@H](O)C[C@H]1O [DAUMONE] | inactive | inactive | inactive | inactive | inactive | inactive | –
1100 | 370 | C[C@H](CCCC/C=C/C(=O)O)O[C@@H]1O[C@@H](C)[C@H](O)C[C@H]1O | inactive | inactive | inactive | inactive | inactive | inactive | Active
460 | 120 | CC(=O)CC[C@@H](C)O[C@@H]1O[C@@H](C)[C@H](O)C[C@H]1O | inactive | inactive | inactive | inactive | inactive | inactive | Active
